Experimental data: ChEMBL document CHEMBL4765495, “Semisynthesis and Biological Evaluation of Platencin Thioether Derivatives: Dual FabF and FabH Inhibitors against MRSA” (ACS Med Chem Lett, 2021)
pKd: −log10 of the molar value. In brackets after ≈: the same amount, converted by molar mass. Activity calls are given as the source filed them. No cut-off for these calls is given here. Positions of bridges follow the written chain, without caps; N, C: chain ends. Non-standard residues stand in square brackets, D forms with d. Residues, ends and D or L forms follow the SMILES beside them. *: point of attachment. X1 = CC[C@H](C)CCCCC(=O)*; Dab = NCC[C@H](N)C(=O)O

Key:
Escherichia coli [1] = assay: Binding affinity to His6-tagged Escherichia coli FabF C163Q mutant expressed in Escherichia coli BL21 (DE3) assessed as change in enthalpy measured after 200 sec by isothermal titration calorimetry
Method in brief: (§1)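 Ligands were dissolved in PBS (10 mM, pH 7.4) and titrated into E. coli FabF(C163Q) in the same buffer. Protein was at 12 or 14 μM and ligand at 250 μM. Thermodynamic parameters (ΔH, ΔS, ΔG, Kd, n) were calculated from the heat of binding. Runs were done at least three times; one representative run was used.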

Staphylococcus aureus [2] = assay: Inhibition of Staphylococcus aureus FabH A81V/A111T mutant assessed as bacterial growth inhibition measured after 18 hrs by resazurin dye based broth dilution assay
Method in brief: (§2)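 S. aureus strains carrying point mutations in the FabH active site; MIC determined by broth dilution; data from at least two independent experiments.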

Escherichia coli [3] = assay: Binding affinity to His6-tagged Escherichia coli FabF C163Q mutant expressed in Escherichia coli BL21 (DE3) assessed as change in entropy measured after 200 sec by isothermal titration calorimetry; method in brief: as §1
Escherichia coli [4] = assay: Binding affinity to His6-tagged Escherichia coli FabF C163Q mutant expressed in Escherichia coli BL21 (DE3) assessed as stoichiometry ratio measured after 200 sec by isothermal titration calorimetry; method in brief: as §1
[5] = Binding affinity to His6-tagged Escherichia coli FabF C163Q mutant expressed in Escherichia coli BL21 (DE3) assessed as binding constant measured after 200 sec by isothermal titration calorimetry; method in brief: as §1
Staphylococcus aureus [6] = assay: Antibacterial activity against methicillin sensitive Staphylococcus aureus assessed as inhibition of bacterial growth measured after 16 hrs by agar plate dilution method; type: functional
Method in brief: (§3)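 Clinical MSSA and MRSA strains isolated from local hospitals; MIC determined by plate dilution; data from at least two independent experiments.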

Staphylococcus aureus [7] = assay: Antibacterial activity against methicillin resistant Staphylococcus aureus assessed as inhibition of bacterial growth measured after 18 hrs in presence of 10% human serum by resazurin dye based broth dilution assay; type: functional
Staphylococcus aureus [8] = assay: Antibacterial activity against Staphylococcus aureus ATCC 29213 assessed as inhibition of bacterial growth measured after 16 hrs by agar plate dilution method; type: functional
Method in brief: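 MIC determined by plate dilution against the reference strain; values from at least two independent experiments.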

Staphylococcus aureus [9] = assay: Inhibition of Staphylococcus aureus FabH A81V mutant assessed as bacterial growth inhibition measured after 18 hrs by resazurin dye based broth dilution assay; method in brief: as §2
Staphylococcus aureus [10] = assay: Antibacterial activity against methicillin resistant Staphylococcus aureus assessed as inhibition of bacterial growth measured after 16 hrs by agar plate dilution method; type: functional; method in brief: as §3
Enterococcus faecalis = assay: Antibacterial activity against Enterococcus faecalis ATCC 29212 assessed as inhibition of bacterial growth measured after 16 hrs by agar plate dilution method; type: functional
Escherichia coli [11] = assay: Antibacterial activity against Escherichia coli harboring delta tolC mutant assessed as inhibition of bacterial growth measured after 16 hrs by agar plate dilution method; type: functional
Escherichia coli [12] = assay: Binding affinity to His6-tagged Escherichia coli FabF C163Q mutant expressed in Escherichia coli BL21 (DE3) assessed Gibbs free energy change measured after 200 sec by isothermal titration calorimetry; method in brief: as §1
Escherichia coli [13] = assay: Binding affinity to His6-tagged Escherichia coli FabH expressed in Escherichia coli BL21 (DE3) assessed as decrease in melting temperature at 10 uM by SYPRO orange based differential scanning fluorimetry
Method in brief: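 Purified E. coli FabH melting curves were recorded with and without ligand by thermal-shift fluorometry in 1.0 M Tris-HCl, pH 6.8, a buffer chosen from seven screened. ΔTm was taken from the Tm shift; n = 4.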

[14] = molecular target: T1, 3-oxoacyl-[acyl-carrier-protein] synthase 2 (Staphylococcus aureus) (UniProt Q5TKS0); assay: Binding affinity to His6-tagged Staphylococcus aureus FabF expressed in Escherichia coli BL21 (DE3) assessed as decrease in melting temperature at 10 uM by SYPRO orange based differential scanning fluorimetry
T1 sequence (whole entry): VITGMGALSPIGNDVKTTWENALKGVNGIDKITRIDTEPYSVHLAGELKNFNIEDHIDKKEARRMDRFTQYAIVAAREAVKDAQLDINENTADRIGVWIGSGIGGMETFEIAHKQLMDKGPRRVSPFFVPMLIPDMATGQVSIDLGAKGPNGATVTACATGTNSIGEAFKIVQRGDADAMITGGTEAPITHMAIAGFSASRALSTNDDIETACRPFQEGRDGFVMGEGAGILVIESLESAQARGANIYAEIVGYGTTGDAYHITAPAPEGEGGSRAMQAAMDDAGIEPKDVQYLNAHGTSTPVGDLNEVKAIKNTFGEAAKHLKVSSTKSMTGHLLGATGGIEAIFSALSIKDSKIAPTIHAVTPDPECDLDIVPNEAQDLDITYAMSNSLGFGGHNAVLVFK
Method in brief: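 S. aureus FabF melting curves were measured by DSF in 20 mM HEPES, 180 mM NaCl, pH 7.5, a buffer selected by screening seven buffers. ΔTm was derived from the melting-temperature shift caused by ligand; n = 4.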

SMILES	deltaH (Escherichia coli [1]) [kcal/mol]	MIC (Staphylococcus aureus [2]) [µg/mL]	-TdeltaS (Escherichia coli [3]) [kcal/mol]	Ratio (Escherichia coli [4])	pKd [5]	MIC (Staphylococcus aureus [6]) [µg/mL]	MIC (Staphylococcus aureus [7]) [µg/mL]	MIC (Staphylococcus aureus [8]) [µg/mL]	MIC (Staphylococcus aureus [9]) [µg/mL]	MIC (Staphylococcus aureus [10]) [µg/mL]	MIC (Enterococcus faecalis) [µg/mL]	MIC (Escherichia coli [11]) [µg/mL]	deltaG (Escherichia coli [12]) [kcal/mol]	Activity (Escherichia coli [13])	Activity [14]
C[C@]12C[C@@]34C=CC(=O)[C@@](C)(CCC(=O)Nc5c(O)ccc(C(=O)O)c5O)[C@@H]3[C@H](C[C@@H]1C4)O2	-2.06	> 32	-7.95	1.16	7.76	0.5 (≈ 1.13 µM)	2	1 (≈ 2.27 µM)	> 32	1 (≈ 2.27 µM)	2 (≈ 4.53 µM)	32 (≈ 72.5 µM)	-10		
CC1(C)S[C@@H]2[C@H](NC(=O)[C@H](N)c3ccccc3)C(=O)N2[C@H]1C(=O)O		32 (≈ 91.6 µM)							16 (≈ 45.8 µM)						
CC[C@H](C)CCCCC(=O)N[C@@H](CCN)C(=O)N[C@H](C(=O)N[C@@H](CCN)C(=O)N[C@H]1CCNC(=O)[C@H]([C@@H](C)O)NC(=O)[C@H](CCN)NC(=O)[C@H](CCN)NC(=O)[C@H](CC(C)C)NC(=O)[C@@H](Cc2ccccc2)NC(=O)[C@H](CCN)NC1=O)[C@@H](C)O (X1-[Dab]T[Dab][Dab][Dab][dF]L[Dab][Dab]T; lactam 4-C)												4 (≈ 3.32 µM)			
C=C1C[C@]23C=C(SCCC)C(=O)[C@@](C)(CCC(=O)Nc4c(O)ccc(C(=O)O)c4O)[C@@H]2CC1CC3 (single isomer, unassigned)						4 (≈ 8.01 µM)		8 (≈ 16 µM)		4 (≈ 8.01 µM)				Active	Active
C=C1C[C@]23C=C(Sc4ccccn4)C(=O)[C@@](C)(CCC(=O)Nc4c(O)ccc(C(=O)O)c4O)[C@@H]2CC1CC3 (single isomer, unassigned)						2 (≈ 3.74 µM)		4 (≈ 7.48 µM)		2 (≈ 3.74 µM)				Active	Active
C=C1C[C@]23C=C(Sc4ccc(I)cc4)C(=O)[C@@](C)(CCC(=O)Nc4c(O)ccc(C(=O)O)c4O)[C@@H]2CC1CC3 (single isomer, unassigned)						4 (≈ 6.06 µM)		8 (≈ 12.1 µM)		4 (≈ 6.06 µM)				Active	Active
C=C1C[C@]23C=C(SC(C)(C)C)C(=O)[C@@](C)(CCC(=O)Nc4c(O)ccc(C(=O)O)c4O)[C@@H]2CC1CC3 (single isomer, unassigned)						8 (≈ 15.6 µM)		16 (≈ 31.1 µM)		8 (≈ 15.6 µM)				Active	Active
C=C1C[C@]23C=C(Sc4ccc(Br)cc4)C(=O)[C@@](C)(CCC(=O)Nc4c(O)ccc(C(=O)O)c4O)[C@@H]2CC1CC3 (single isomer, unassigned)		4 (≈ 6.53 µM)				1 (≈ 1.63 µM)	16	4 (≈ 6.53 µM)	8 (≈ 13.1 µM)	1 (≈ 1.63 µM)	2 (≈ 3.27 µM)	> 32		Active	Active
C=C1C[C@]23C=C(Sc4ccc(C)cc4)C(=O)[C@@](C)(CCC(=O)Nc4c(O)ccc(C(=O)O)c4O)[C@@H]2CC1CC3 (single isomer, unassigned)		16 (≈ 29.2 µM)				2 (≈ 3.65 µM)	> 32	4 (≈ 7.3 µM)	16 (≈ 29.2 µM)	1 (≈ 1.83 µM)	2 (≈ 3.65 µM)	> 32		Active	Active
C=C1C[C@]23C=C(Sc4ccccc4C)C(=O)[C@@](C)(CCC(=O)Nc4c(O)ccc(C(=O)O)c4O)[C@@H]2CC1CC3 (single isomer, unassigned)		4 (≈ 7.3 µM)				1 (≈ 1.83 µM)	32	1 (≈ 1.83 µM)	4 (≈ 7.3 µM)	1 (≈ 1.83 µM)	2 (≈ 3.65 µM)	> 32		Active	Active
C=C1C[C@]23C=C(Sc4cccs4)C(=O)[C@@](C)(CCC(=O)Nc4c(O)ccc(C(=O)O)c4O)[C@@H]2CC1CC3 (single isomer, unassigned)						2 (≈ 3.71 µM)		2 (≈ 3.71 µM)		2 (≈ 3.71 µM)				Active	Active
C=C1C[C@]23C=C(Sc4ncccn4)C(=O)[C@@](C)(CCC(=O)Nc4c(O)ccc(C(=O)O)c4O)[C@@H]2CC1CC3 (single isomer, unassigned)						8 (≈ 14.9 µM)		16 (≈ 29.9 µM)		8 (≈ 14.9 µM)				Active	Active
C=C1C[C@]23C=C(SCCO)C(=O)[C@@](C)(CCC(=O)Nc4c(O)ccc(C(=O)O)c4O)[C@@H]2CC1CC3 (single isomer, unassigned)	-1.09	> 32	-7.72	1.17	6.65	32 (≈ 63.8 µM)	> 32	8 (≈ 15.9 µM)	> 32	> 32	2 (≈ 3.99 µM)	> 32	-8.8		
C=C1C[C@@]23CCC1C[C@H]2[C@](C)(CCC(=O)Nc1c(O)ccc(C(=O)O)c1O)C(=O)[C@@H]1O[C@@H]13 (single isomer, unassigned)	-1.66	> 32	-7.59	1.17	6.99	4 (≈ 9.06 µM)	16	8 (≈ 18.1 µM)	> 32	4 (≈ 9.06 µM)	2 (≈ 4.53 µM)	4 (≈ 9.06 µM)	-9.25	Active	Active
CC(=O)NC[C@H]1CN(c2ccc(N3CCOCC3)c(F)c2)C(=O)O1 [LINEZOLID]						0.5 (≈ 1.48 µM)		0.5 (≈ 1.48 µM)		0.5 (≈ 1.48 µM)	0.5 (≈ 1.48 µM)				
